# In PubChem BioAssay:
# Calls of active or inactive are those of the source.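 How the source made its calls, unless noted: active means fluorescence slope higher than the sample average by over 3 SD (cut at about -0.22 in these data, passing the limit was not always enough); inactive means the rest.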
# How the values were obtained:
# [1] = inhibitors of TNFa-induced NFkB p65 translocation, primary screen, imaging, HUVEC, MLSMR starter and 10KST1 sets (AID 438;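 active means inhibition above 20% together with a positive visual image hit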;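 further: compound added about 3h40 before a 20 min TNFalpha stimulation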;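 on inhibition: signal is the nuclear over cytoplasmic p65 intensity ratio per well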); details: HUVEC TNFa-induced p65 nuclear translocation; cell count: measured here: nuclei count (cytotoxicity indicator), at 2.08 µM; inhibition: at 2 µM, stronger effect = higher value, 0% TNFa-plus-vehicle, 100% no-TNFa wells
# [2] = reduction of polyQ htt aggregates in cells – imaging, exon1htt(103Q)mCFP cells, high-content imaging, primary screen (AID 483;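 active means visual image review flags a hit and inhibition of aggregation exceeds 20%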;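 further: compound exposure lasted 3 days before fixation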;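 on nuclei count: percent of the per-plate median nuclei count of sample wells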); details: exon1htt(103Q)mCFP cell line, aggregate imaging, at 2 µM; inhibition of aggregation: stronger effect = higher value; nuclei count: measured here: cell count, toxicity
# [3] = endothelial E-selectin expression blockers – imaging, HUVEC, immunofluorescence, MLSMR starter and 10KST1 sets, primary screen (AID 487;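 active means visually confirmed hit in the image check and inhibition above 20%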;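 on inhibition: signal is fraction of cell area covered by stained E-selectin grains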;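 on nuclei count: 100% = median nuclei count of all wells on the same plate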); details: HUVEC TNFalpha-induced E-selectin immunofluorescence imaging, at 2 µM; inhibition: stronger effect = higher value; nuclei count: measured here: cell number, toxicity
# [4] = biological target: Voltage-gated potassium channel subunit beta-2 (Rattus norvegicus) (UniProt P62483); assay: inhibitors of rat Kvbeta2 reductase activity – biochemical, NADPH fluorescence, primary screen (AID 622); details: recombinant KvBeta, 4-cyanobenzaldehyde reduction, at 10 µM, stronger effect = higher value;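 further: slope of raw intensity against log time taken from 70 to 1610 s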
# Sequence of Voltage-gated potassium channel subunit beta-2 (Rattus norvegicus) (P62483 whole entry, looked up): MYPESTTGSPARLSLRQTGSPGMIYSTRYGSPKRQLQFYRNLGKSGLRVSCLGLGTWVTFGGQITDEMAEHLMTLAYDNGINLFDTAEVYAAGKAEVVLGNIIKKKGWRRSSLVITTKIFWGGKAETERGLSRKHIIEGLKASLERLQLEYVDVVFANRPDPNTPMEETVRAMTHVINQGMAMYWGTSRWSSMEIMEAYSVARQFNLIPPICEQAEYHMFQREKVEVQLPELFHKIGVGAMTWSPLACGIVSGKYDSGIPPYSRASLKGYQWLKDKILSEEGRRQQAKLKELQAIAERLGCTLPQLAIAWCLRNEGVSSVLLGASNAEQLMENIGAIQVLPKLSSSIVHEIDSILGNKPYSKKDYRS
# [5] = biological target: Voltage-gated potassium channel subunit beta-2 (Rattus norvegicus) (UniProt P62483); assay: enhancers of rat Kvbeta2 NADPH turnover – biochemical, NADPH fluorescence, primary screen (AID 623;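 active means NADPH fluorescence slope more negative than the mean of all samples by about 3 SD, 99.7% confidence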;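 further: fluorescence intensity change per second fitted from 20 to 320 s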); details: Recombinant KvBeta, NADPH fluorescence decrease slope, 10 min; at 10 µM; stronger effect = lower value
# [6] = biological target: Alpha-2C adrenergic receptor (Homo sapiens) (UniProt P18825); assay: compounds altering alpha2C-coupled GIRK flux – cell-based, HEK293 alpha2C/GIRK1/2, thallium flux, primary screen (AID 624;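 active means fluorescence slope after compound addition differing from the mean of all screened samples at 99.7% confidence, in either direction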;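 further: slope of fluorescence ratio to pre-addition baseline per second over 15 to 24 s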); details: thallium flux BTC fluorescence, at 10 µM, actives lie on both sides
# Sequence of Alpha-2C adrenergic receptor (Homo sapiens) (P18825 whole entry, looked up): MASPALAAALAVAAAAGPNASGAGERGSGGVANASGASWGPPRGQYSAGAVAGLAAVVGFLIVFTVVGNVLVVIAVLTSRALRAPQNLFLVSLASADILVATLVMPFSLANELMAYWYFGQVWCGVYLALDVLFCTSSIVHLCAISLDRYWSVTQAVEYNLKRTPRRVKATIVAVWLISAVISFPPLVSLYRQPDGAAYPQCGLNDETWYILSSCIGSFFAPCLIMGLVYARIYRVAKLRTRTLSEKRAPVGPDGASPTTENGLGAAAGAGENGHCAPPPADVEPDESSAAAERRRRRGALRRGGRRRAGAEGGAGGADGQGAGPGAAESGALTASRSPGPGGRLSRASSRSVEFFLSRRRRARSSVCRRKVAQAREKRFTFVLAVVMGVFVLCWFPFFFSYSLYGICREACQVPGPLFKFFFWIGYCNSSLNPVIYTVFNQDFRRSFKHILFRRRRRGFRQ
# [7] = inhibitors of larval lipid processing in zebrafish, primary screen, whole organism, PED6 fluorescence, gall bladder and intestine (AID 686;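 active means a full or partial loss of lipid-probe fluorescence in the fish gall bladder, intestine or both, judged by eye; inactive means no fluorescence loss, or compound toxic to the fish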;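 further: larvae 5 to 7 days old with five fish per well; signal comes from phospholipase A2 cleavage of quenched PED6 carried via bile; overnight exposure to compound and PED6 before scoring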); details: Zebrafish larvae PED6 lipid processing, fluorescence scoring; screened at 20 µM (by protocol)
# Outline: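 Test system – live zebrafish larvae aged 5-7 days, whole organism · Buffer or medium – E3 fish medium · Reagent – quenched phospholipase substrate PED6, 100 nM final, ingested by larvae · Doses – 20 µM single dose · Incubation – overnight compound and PED6 incubation · Technique – visual fluorescence microscopy scoring of gall bladder, gut · Read-out basis – visual per-well fluorescence inhibition score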
# [8] = blockers of RIG-like receptor reporter activation – cell-based, Sendai virus stimulus, luciferase, 10K MLSCN set, TLR/RLR signaling modifier project, primary screen (AID 602276;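 active means inhibition at or above 50% at 10 µM; inactive means inhibition below 50%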;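 further: firefly luciferase from ISG56 promoter only with Renilla not read in this screen; 0% = Sendai virus plus DMSO and 100% = medium plus DMSO without virus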); details: HEK293 RL24 IRF3 luciferase reporter, at 10 µM, stronger effect = higher value
# [9] = TLR3 IRF3 reporter activation blockers – cell-based, poly I:C stimulus, luciferase, 10K MLSCN set, primary screen (AID 602277;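 active means inhibition of the reporter signal at or above 50%; inactive means inhibition below 50%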); details: HEK293-TLR3 RL24 IRF3 luciferase reporter, at 10 µM, stronger effect = higher value
smiles,measurement,setting,value
O=C(Nc1sccc1C(=O)NCc1ccco1)c1cccnc1,cell count,[1],343
same,inhibition,[1],2.1% (inactive)
same,inhibition of aggregation,[2],-22.2% (inactive)
same,nuclei count,[2],103%
same,inhibition,[3],-92.1% (inactive)
same,nuclei count,[3],119%
same,fluorescence slope,[4],-0.461 (inactive)
same,NADPH fluorescence slope,[5],-3.3e-05 (inactive)
same,slope,[6],0.00445 (inactive)
same,outcome,[7],inactive
same,inhibition,[8],5.47% (inactive)
same,inhibition,[9],-21.6% (inactive)
CCC1CCCCN1CCCNC(=O)c1ccc(CS(=O)(=O)Cc2ccccc2F)o1 (stereo unspecified),cell count,[1],618
same,inhibition,[1],-20.5% (inactive)
same,inhibition of aggregation,[2],7.5% (inactive)
same,nuclei count,[2],94.4%
same,inhibition,[3],-64.6% (inactive)
same,nuclei count,[3],91%
same,fluorescence slope,[4],-0.416 (inactive)
same,NADPH fluorescence slope,[5],-5.4e-05 (inactive)
same,slope,[6],0.00482 (inactive)
same,outcome,[7],inactive
same,inhibition,[8],6.88% (inactive)
same,inhibition,[9],20.5% (inactive)
Cc1nn(Cc2ccccc2)c2c1C(c1ccncc1)C(C#N)=C(N)O2 (stereo unspecified),cell count,[1],273
same,inhibition,[1],-1.3% (inactive)
same,inhibition of aggregation,[2],17.9% (inactive)
same,nuclei count,[2],62.3%
same,inhibition,[3],-58.9% (inactive)
same,nuclei count,[3],97.3%
same,fluorescence slope,[4],-0.381 (inactive)
same,NADPH fluorescence slope,[5],-5.9e-05 (inactive)
same,slope,[6],0.0052 (inactive)
same,outcome,[7],inactive
same,inhibition,[8],2.54% (inactive)
same,inhibition,[9],0.489% (inactive)
CCOC(=O)c1ccc(CNC(=O)C(Cc2c[nH]c3ccccc23)NC(C)=O)o1 (stereo unspecified),cell count,[1],444
same,inhibition,[1],-0.3% (inactive)
same,inhibition of aggregation,[2],-11.1% (inactive)
same,nuclei count,[2],122%
same,inhibition,[3],-52.8% (inactive)
same,nuclei count,[3],167%
same,fluorescence slope,[4],-0.369 (inactive)
same,NADPH fluorescence slope,[5],-4.9e-06 (inactive)
same,slope,[6],0.00652 (inactive)
same,outcome,[7],inactive
same,inhibition,[8],17% (inactive)
same,inhibition,[9],29.3% (inactive)
CC(=O)N1CCc2cc(S(=O)(=O)NCCC(=O)Nc3cc(C)cc(C)c3)ccc21,cell count,[1],611
same,inhibition,[1],-11.5% (inactive)
same,inhibition of aggregation,[2],15.1% (inactive)
same,nuclei count,[2],97.8%
same,inhibition,[3],25.9% (inactive)
same,nuclei count,[3],98%
same,fluorescence slope,[4],-0.399 (inactive)
same,NADPH fluorescence slope,[5],-8.9e-05 (inactive)
same,slope,[6],0.00432 (inactive)
same,outcome,[7],inactive
same,inhibition,[8],12.9% (inactive)
same,inhibition,[9],12.5% (inactive)
COC(=O)CN(Cc1ccco1)S(=O)(=O)c1ccccc1,cell count,[1],554
same,inhibition,[1],-13.3% (inactive)
same,inhibition of aggregation,[2],-8.4% (inactive)
same,nuclei count,[2],111%
same,inhibition,[3],-9.7% (inactive)
same,nuclei count,[3],112%
same,fluorescence slope,[4],-0.351 (inactive)
same,NADPH fluorescence slope,[5],-5.1e-05 (inactive)
same,slope,[6],0.00494 (inactive)
same,outcome,[7],inactive
same,inhibition,[8],7.73% (inactive)
same,inhibition,[9],6.21% (inactive)
COc1cccc(Nc2nnc(SCC(=O)N3CC(C)OC(C)C3)s2)c1 (stereo unspecified),cell count,[1],448
same,inhibition,[1],4.8% (inactive)
same,inhibition of aggregation,[2],14.5% (inactive)
same,nuclei count,[2],73.5%
same,inhibition,[3],-19.6% (inactive)
same,nuclei count,[3],117%
same,fluorescence slope,[4],-0.409 (inactive)
same,NADPH fluorescence slope,[5],-9.2e-05 (inactive)
same,slope,[6],0.00562 (inactive)
same,outcome,[7],inactive
same,inhibition,[8],-1.41% (inactive)
same,inhibition,[9],-10% (inactive)
Cc1nc2ccc(F)cc2cc1C(=O)NCC1CCCO1 (stereo unspecified),cell count,[1],421
same,inhibition,[1],-8.7% (inactive)
same,inhibition of aggregation,[2],7.6% (inactive)
same,nuclei count,[2],96.4%
same,inhibition,[3],-34.7% (inactive)
same,nuclei count,[3],115%
same,fluorescence slope,[4],-0.432 (inactive)
same,NADPH fluorescence slope,[5],-4.9e-05 (inactive)
same,slope,[6],0.00492 (inactive)
same,outcome,[7],inactive
same,inhibition,[8],17.3% (inactive)
same,inhibition,[9],27.4% (inactive)
CC(=O)NCCC(=O)Nc1ccc(C)c(F)c1,cell count,[1],417
same,inhibition,[1],-4.4% (inactive)
same,inhibition of aggregation,[2],-5.1% (inactive)
same,nuclei count,[2],109%
same,inhibition,[3],-55.7% (inactive)
same,nuclei count,[3],110%
same,fluorescence slope,[4],-0.451 (inactive)
same,NADPH fluorescence slope,[5],-1.3e-05 (inactive)
same,slope,[6],0.00617 (inactive)
same,outcome,[7],inactive
same,inhibition,[8],-3.46% (inactive)
same,inhibition,[9],-7.08% (inactive)
Cc1cc(NC(=O)CS(=O)(=O)c2cn(Cc3ccccc3Cl)c3ccccc23)no1,cell count,[1],767
same,inhibition,[1],-27.1% (inactive)
same,inhibition of aggregation,[2],0.3% (inactive)
same,nuclei count,[2],98.5%
same,inhibition,[3],67.2% (active)
same,nuclei count,[3],83.3%
same,fluorescence slope,[4],-0.323 (inactive)
same,NADPH fluorescence slope,[5],-2.3e-05 (inactive)
same,slope,[6],0.00422 (inactive)
same,outcome,[7],inactive
same,inhibition,[8],7.87% (inactive)
same,inhibition,[9],2.26% (inactive)
CN(C)c1ccc(C2C3=C(CCCC3=O)OC3=C2C(=O)CCC3)cc1,cell count,[1],571
same,inhibition,[1],-6.3% (inactive)
same,inhibition of aggregation,[2],8.9% (inactive)
same,nuclei count,[2],112%
same,inhibition,[3],-20.9% (inactive)
same,nuclei count,[3],110%
same,fluorescence slope,[4],-0.37 (inactive)
same,NADPH fluorescence slope,[5],-5.2e-05 (inactive)
same,slope,[6],0.00729 (inactive)
same,outcome,[7],inactive
same,inhibition,[8],14.3% (inactive)
same,inhibition,[9],17% (inactive)
CS(=O)(=O)N(CC(=O)N1CCCCCC1)c1ccc(Br)cc1,cell count,[1],485
same,inhibition,[1],-38.8% (inactive)
same,inhibition of aggregation,[2],20.1% (inactive)
same,nuclei count,[2],81.6%
same,inhibition,[3],13.3% (inactive)
same,nuclei count,[3],95.6%
same,fluorescence slope,[4],-0.353 (inactive)
same,NADPH fluorescence slope,[5],-5.4e-05 (inactive)
same,slope,[6],0.00619 (inactive)
same,outcome,[7],inactive
same,inhibition,[8],15.8% (inactive)
same,inhibition,[9],16% (inactive)
Cn1c(=O)[nH]c(=O)c2c1nc(Br)n2CCCSc1nc2ccccc2o1,cell count,[1],588
same,inhibition,[1],-2.9% (inactive)
same,inhibition of aggregation,[2],-18.5% (inactive)
same,nuclei count,[2],112%
same,inhibition,[3],-8.4% (inactive)
same,nuclei count,[3],100%
same,fluorescence slope,[4],-0.352 (inactive)
same,NADPH fluorescence slope,[5],-6.5e-05 (inactive)
same,slope,[6],0.00502 (inactive)
same,outcome,[7],inactive
same,inhibition,[8],17.2% (inactive)
same,inhibition,[9],9.4% (inactive)
